From ChEMBL document CHEMBL1125034, “Design and synthesis of 4H-3,1-benzoxazin-4-ones as potent alternate substrate inhibitors of human leukocyte elastase” (J Med Chem, 1990) come the findings set out here.

The structures appear in SMILES notation.

Data set [1] concerns the target T1, Neutrophil elastase (Homo sapiens) (UniProt P08246).
T1 sequence (whole entry): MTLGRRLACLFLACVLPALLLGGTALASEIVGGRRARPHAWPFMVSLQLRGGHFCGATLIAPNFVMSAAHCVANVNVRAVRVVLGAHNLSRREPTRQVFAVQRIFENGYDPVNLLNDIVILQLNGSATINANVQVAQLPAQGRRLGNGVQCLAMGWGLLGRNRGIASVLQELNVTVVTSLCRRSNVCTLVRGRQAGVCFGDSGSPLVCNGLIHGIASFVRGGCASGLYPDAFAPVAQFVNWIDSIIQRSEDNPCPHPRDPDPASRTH
Put plainly: Component acylation rate constant for interaction with human leukocyte elastase.

Data set [2] addresses T1, Neutrophil elastase (Homo sapiens). Put plainly: Component deacylation rate constant for interaction with human leukocyte elastase.
Data set [3] is described as follows: Alkaline hydrolysis rate of the compound. In kind it is ADME. A digest of the protocol:
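Alkaline hydrolysis rate constants measured at several pH values at 25 °C. Loss of the long-wavelength UV chromophore (λmax typically 300-345 nm) was followed by spectrophotometer.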

Data set [4] can be described thus: Partition coefficient (logD7.4). In kind it is physicochemical. The settings on record: octanol/water, pH 7.4.
In a further data set the target is T2, Neutrophil elastase (Homo sapiens, UniProt P08246).
T2 sequence (P08246 whole entry): T1 sequence (whole entry)
Put plainly: Inhibition of human leukocyte elastase.

As usually defined, the logD is lipophilicity at a set pH, counting ionised and neutral species. Low readings indicate lower lipophilicity, high ones higher lipophilicity. For orientation: Ki means the equilibrium dissociation constant of an inhibitor or competing ligand from its target. On to `Cc1cccc2nc(C(F)(F)F)oc(=O)c12`, for which, in data set [1], the Log kon stood at 5.11. The Log koff in data set [2] is -2.43. Moreover, in data set [3], the “Log kOH-” value is 3.14. For the same compound, the logD in data set [4] turned out to be 2.9. For the same compound, the Ki at Neutrophil elastase is 28.8 nM.
With `O=c1oc(/C=C/c2ccccc2)nc2ccccc12`, the Log kon in data set [1] was 2.59. The Log koff in data set [2] is -2.5. In addition, the “Log kOH-” value in data set [3] is reported as 1.57. In data set [4], this compound gave a pH-dependent lipophilicity (logD) of 3.9. The compound further had a Ki on Neutrophil elastase of 8130 nM.
The corresponding values for `NC(=O)[C@H](Cc1ccccc1)NC(=O)[C@@H]1CCCN1c1nc2ccccc2c(=O)o1` are 4.16, -3.27, 1.23, 1.2 and 37.2 nM.
Compound `COC(=O)[C@H](CC(C)C)Nc1nc2ccccc2c(=O)o1` displayed a Log kon in data set [1] of 3.36. In data set [2], the Log koff was -3.41. Also, the “Log kOH-” value in data set [3] is 1.13. This compound displayed a logD in data set [4] of 3.2. The compound further showed a Ki at Neutrophil elastase of 170 nM.
The matching figures for `COC(=O)[C@H](Cc1ccc(O)cc1)Nc1nc2ccccc2c(=O)o1`: 3.28, -3.07, 1.28, 0.3 and 447 nM.
In turn, `CC(C)C[C@H](NC(=O)[C@@H]1CCCN1c1nc2ccccc2c(=O)o1)C(=O)NCC(N)=O` had a Log kon in data set [1] of 4.04. For the same compound, the Log koff in data set [2] is -3.64. The “Log kOH-” value in data set [3] is 1.26. Moreover, the logD in data set [4] is 0.8. This compound showed an inhibition constant (Ki) at Neutrophil elastase of 20.9 nM.
The matching figures for `O=c1oc(NCCc2ccccc2)nc2ccccc12`: 3.05, -2.72, 1.15, 3.2 and 1700 nM.
